From ChEMBL document CHEMBL4312029, “Structure-activity relationship studies and in vitro and in vivo anticancer activity of novel 3-aroyl-1,4-diarylpyrroles against solid tumors and hematological malignancies” (Eur J Med Chem, 2020)
The source made the active and inactive calls. The rule behind the calls is not given here.

Columns and labels:
KBM5 [1] = experiment: Induction of apoptotic cell death in human KBM5 cells expressing IM-sensitive wild type Bcr/Abl at 10 nM incubated for 48 hrs by Annexin V-staining based flow cytometry; format: functional
In short: (§1)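 KBM5-WT and KBM5-T315I cells exposed 48 h to 10 nM test compound alone or combined with 10 nM nilotinib (nilotinib alone as comparator). Apoptotic cells quantified by annexin V staining and flow cytometry; triplicate.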

KBM5 [2] = experiment: Cytotoxicity against human KBM5 cells expressing IM- sensitive wild type Bcr/Abl assessed as reduction in cell viability incubated for 48 hrs by MTT assay; format: functional, cell-based; details: KBM5, 48 h
[3] = Cytotoxicity against human LAMA84-s cells expressing IM-sensitive wild type Bcr/Abl assessed as reduction in cell viability incubated for 48 hrs by MTT assay; format: functional, cell-based
KU812 cell line = experiment: Cytotoxicity against human KU812 cells expressing IM- sensitive wild type Bcr/Abl assessed as reduction in cell viability incubated for 48 hrs by MTT assay; format: functional, cell-based; details: KU812, 48 h
KBM5 [4] = experiment: Induction of apoptotic cell death in human KBM5 cells expressing IM-resistant Bcr/Abl T315I mutant at 10 nM incubated for 48 hrs by Annexin V-staining based flow cytometry; format: functional; in short: as §1
[5] = Cytotoxicity against IM resistant human LAMA84-r cells assessed as reduction in cell viability incubated for 48 hrs by MTT assay; format: functional, cell-based
KBM5 [6] = experiment: Cytotoxicity against human KBM5 cells expressing IM-resistant Bcr/Abl T315I mutant assessed as reduction in cell viability incubated for 48 hrs by MTT assay; format: functional, cell-based; details: KBM5, 48 h
Tubulin = experiment: Inhibition of tubulin polymerization (unknown origin) incubated for 15 mins followed by GTP addition and measured for 20 mins by spectrophotometry; format: protein-complex assay, Homo sapiens
In short: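 Tubulin assembly assay with tubulin at 10 µM. IC50 for inhibition of polymerization; run in duplicate or triplicate.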

Tubulin (Homo sapiens) = Tubulin (Homo sapiens) (UniProt P68371+Q9H4B7+P0DPH7+P68366+Q13509+Q71U36+P04350+Q3ZCM7+P07437+P68363+Q9BQE3+Q6PEY2+Q13885+Q9BVA1+Q9BUF5); experiment: Inhibition of [3H]colchicine binding to tubulin (unknown origin) at 5 uM incubated for 10 mins by DEAE-cellulose filter method relative to control; format: protein-complex assay
MCF7 = experiment: Cytotoxicity against human MCF7 cells assessed as reduction in cell growth incubated for 96 hrs by MTT assay; format: functional, cell-based; details: MCF7, 96 h
In short: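 Growth inhibition of human breast carcinoma cells, reported as IC50; run in duplicate or triplicate.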

Row | SMILES | Activity (KBM5 [1]) | IC50 (KBM5 [2]) | IC50 [3] | IC50 (KU812 cell line) | Activity (KBM5 [4]) | IC50 [5] | IC50 (KBM5 [6]) | IC50 (Tubulin) | inhibition (Tubulin (Homo sapiens)) | IC50 (MCF7)
1 | Cc1cn(-c2cc(NC(=O)c3ccc(C)c(Nc4nccc(-c5cccnc5)n4)c3)cc(C(F)(F)F)c2)cn1 [NILOTINIB] | Active | 12 nM | 11 nM | 10 nM | Active | 126 nM | 2420 nM | – | – | –
2 | COc1cc(C(=O)c2cn(-c3ccc(C)cc3)cc2-c2ccc(N)cc2)cc(OC)c1OC | – | – | – | – | – | – | – | 360 nM | 95% | 6 nM
3 | COc1cc(C(=O)c2cn(-c3ccc(C)cc3)cc2-c2cccc(N)c2)cc(OC)c1OC | – | – | – | – | – | – | – | 420 nM | 88% | 53 nM
4 | COc1cc(C(=O)c2cn(-c3ccc(F)cc3)cc2-c2ccccc2[N+](=O)[O-])cc(OC)c1OC | – | – | – | – | – | – | – | 680 nM | 46% | 38 nM
